{"source": "paper PMC6500982", "about": "(Cancer Science, 2019)", "key": {"[1]": {"system": "relapsed/refractory B‐cell NHL and CLL", "test": "Efficacy", "format": "in vivo, human", "conditions": "for Partial response (VGPR or PR): includes lymphocytosis assessed as modified PR", "method_in_brief": "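Open-label, multicenter, non-randomised study in Japanese adults (≥20 y) with relapsed/refractory B-cell NHL (DLBCL, MCL, FL, MZL, WM/LPL) or CLL/SLL. Oral test compound was given at 160, 320 or 480 mg QD, or 300 mg BID, until progression, unacceptable AEs or consent withdrawal. Best response was graded per International Workshop Criteria for NHL, WM and CLL. ORR was CR plus PR, including PR with residual lymphocytosis, with Clopper–Pearson 95% CIs. Analysis included all patients receiving ≥1 dose.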"}, "[2]": {"test": "Pharmacokinetics of plasma tirabrutinib, Cycle 1 Day 1 and Day 28", "format": "in vivo, human"}, "[3]": {"target": "Bruton's tyrosine kinase (BTK) (Homo sapiens, UniProt Q06187)", "sequence (Q06187 whole entry)": "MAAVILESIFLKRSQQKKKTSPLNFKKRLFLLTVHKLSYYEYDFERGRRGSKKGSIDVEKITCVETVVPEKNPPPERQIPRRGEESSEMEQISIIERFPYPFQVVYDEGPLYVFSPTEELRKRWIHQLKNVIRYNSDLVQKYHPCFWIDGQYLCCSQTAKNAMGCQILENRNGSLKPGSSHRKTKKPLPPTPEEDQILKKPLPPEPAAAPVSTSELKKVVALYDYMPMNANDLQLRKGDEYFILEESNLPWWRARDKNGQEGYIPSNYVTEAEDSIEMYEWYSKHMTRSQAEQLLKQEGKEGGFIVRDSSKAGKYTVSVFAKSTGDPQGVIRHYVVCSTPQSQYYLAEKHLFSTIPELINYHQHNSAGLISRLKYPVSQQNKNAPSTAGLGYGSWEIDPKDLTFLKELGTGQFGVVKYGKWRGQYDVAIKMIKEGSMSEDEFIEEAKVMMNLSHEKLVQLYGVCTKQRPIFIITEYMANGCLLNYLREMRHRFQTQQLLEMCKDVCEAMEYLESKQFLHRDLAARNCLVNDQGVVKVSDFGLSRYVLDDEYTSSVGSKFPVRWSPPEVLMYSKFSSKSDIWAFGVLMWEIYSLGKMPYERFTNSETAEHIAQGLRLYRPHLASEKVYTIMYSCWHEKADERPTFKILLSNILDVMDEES", "format": "in vivo", "method_in_brief": "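PBMCs isolated from blood drawn pre-dose and 2 hours post-dose on Cycle 1 Day 1 were analysed by western blot with anti-pBTK, anti-BTK and anti-β-actin antibodies. pBTK band intensity was quantified by imaging analyzer, normalised to β-actin, and expressed relative to the pre-dose Day 1 level (set as 100%).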"}, "[4]": {"system": "ABC‐DLBCL cell line, TMD8", "conditions": "cited from earlier work"}, "[5]": {"system": "TMD8 transplanted mouse tumor model", "conditions": "cited from earlier work"}, "[6]": {"conditions": "B‐cell NHL, European phase I study; cited from earlier work"}, "[7]": {"conditions": "DLBCL, 3 patients who received 300 mg BID"}}, "note": "“Also recorded” adds a separate entry of the source."}
{"compound": "CC#CC(=O)N1CC[C@@H](n2c(=O)n(-c3ccc(Oc4ccccc4)cc3)c3c(N)ncnc32)C1", "note": "[tirabrutinib]", "values": [{"measurement": "Complete response (CR, CRu, CRi)", "setting": "[1]; 160 mg QD N = 3", "result": "1 (33.3) n (%)"}, {"measurement": "Overall response (CR, CRu, CRi, VGPR or PR)", "setting": "[1]; 160 mg QD N = 3", "result": "3 (100.0) n (%)"}, {"measurement": "Partial response (VGPR or PR)", "setting": "[1]; 160 mg QD N = 3", "result": "2 (66.7) n (%)"}, {"measurement": "Complete response (CR, CRu, CRi)", "setting": "[1]; 300 mg BID N = 7", "result": "3 (42.9) n (%)"}, {"measurement": "Overall response (CR, CRu, CRi, VGPR or PR)", "setting": "[1]; 300 mg BID N = 7", "result": "4 (57.1) n (%)"}, {"measurement": "Partial response (VGPR or PR)", "setting": "[1]; 300 mg BID N = 7", "result": "1 (14.3) n (%)"}, {"measurement": "Complete response (CR, CRu, CRi)", "setting": "[1]; 320 mg QD N = 3", "result": "2 (66.7) n (%)"}, {"measurement": "Overall response (CR, CRu, CRi, VGPR or PR)", "setting": "[1]; 320 mg QD N = 3", "result": "3 (100.0) n (%)"}, {"measurement": "Partial response (VGPR or PR)", "setting": "[1]; 320 mg QD N = 3", "result": "1 (33.3) n (%)"}, {"measurement": "Complete response (CR, CRu, CRi)", "setting": "[1]; 480 mg QD N = 4", "result": "0 (.0) n (%)"}, {"measurement": "Overall response (CR, CRu, CRi, VGPR or PR)", "setting": "[1]; 480 mg QD N = 4", "result": "3 (75.0) n (%)"}, {"measurement": "Partial response (VGPR or PR)", "setting": "[1]; 480 mg QD N = 4", "result": "3 (75.0) n (%)"}, {"measurement": "Median progression‐free survival", "setting": "[1]; Cohort 3 (480 mg QD)", "result": 109, "unit": "days"}, {"measurement": "Median progression‐free survival", "setting": "[1]; Cohorts 1, 2 and 4", "result": "not estimable"}, {"measurement": "Number of CR", "setting": "[1]; DLBCL (5 patients)", "result": 2}, {"measurement": "Best overall response CR, number of patients", "setting": "[1]; [7]", "result": 2, "unit": "patients"}, {"measurement": "Best overall response stable disease, number of patients", "setting": "[1]; [7]", "result": 1, "unit": "patient"}, {"measurement": "Number of CR", "setting": "[1]; FL (5 patients)", "result": 1}, {"measurement": "Number of CR", "setting": "[1]; MCL (4 patients)", "result": 3}, {"measurement": "Complete response (CR, CRu, CRi)", "setting": "[1]; Total N = 17", "result": "6 (35.3) n (%)"}, {"measurement": "Overall response (CR, CRu, CRi, VGPR or PR)", "setting": "[1]; Total N = 17", "result": "13 (76.5) n (%)"}, {"measurement": "Partial response (VGPR or PR)", "setting": "[1]; Total N = 17", "result": "7 (41.2) n (%)"}, {"measurement": "Overall response rate (≥PR)", "setting": "[1]; all patients (13/17)", "result": 76.5, "unit": "%"}, {"measurement": "Patients with early response within 1 month after beginning of treatment", "setting": "[1]; of 13 patients who achieved PR or more", "result": 8, "unit": "patients"}, {"measurement": "Pharmacokinetics linearity", "setting": "[2]; 160 mg QD to 300 mg BID", "result": "linear"}, {"measurement": "Increase in Cmax and AUC with dose", "setting": "[2]; 160 to 480 mg QD", "result": "increased in a dose‐dependent manner"}, {"measurement": "Arithmetic mean trough plasma concentration, 300 mg BID vs 480 mg QD", "setting": "[2]; C1D28", "result": 3.2, "unit": "fold"}, {"measurement": "Accumulation following multiple doses", "setting": "[2]; Day 28 vs Day 1", "result": "little accumulation"}, {"measurement": "Expression level of pBTK in PBMC", "setting": "[3]; 11 patients with confirmed basal pBTK expression, doses ≥160 mg QD", "result": "suppressed the expression level of pBTK in all 11 patients; also recorded: fully suppressed"}, {"measurement": "pBTK suppression", "setting": "[3]; patients other than the CLL patient, 2 hours post–dose on Day 1 of Cycle 1", "result": "Complete suppression"}, {"measurement": "Cytostatic properties in vitro", "setting": "[4]", "result": "cytostatic properties"}, {"measurement": "Cytostatic properties in vivo", "setting": "[5]", "result": "cytostatic properties"}, {"measurement": "Tolerability observed up to (dose)", "setting": "[6]", "result": "up to 480 mg once daily (QD)"}]}
